Laboratory results reported in the RNAGym collection of RNA variant scans (doi:10.1126/science.aae0568).
Variants at the floor of the assay were thinned out.

B1: tRNA (parent)
chain: GUUCCGUUGGCGUAAUGGUAACGCGUCUCCCUCCUAAGGAGAAGACUGCGGGUUCGAGUCCCGUACGGAACG

Variants of: B1
Assay: yeast fitness relative to wild type (ratio to wild type); higher = fitter; tRNA-Arg(CCU), competitive growth, 37 C, YPD
How it was run: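 Start and end populations of a pooled competition were compared by 100-nucleotide paired-end sequencing of gene amplicons. The Saccharomyces cerevisiae strains carried tRNA-Arg(CCU) gene variants at the native genomic locus, synthesised with a 3% per-site mutation rate at 69 sites, and competed in YPD at 37°C for 24 hours in six parallel replicates. Darwinian fitness relative to wild type was based on the change in genotype frequencies. Genotypes required ≥ 100 starting reads, and estimates < 0.5 were set to 0.5.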

Row | Variant | yeast fitness
1 | G9A G39C C66U | 0.606
2 | G9A C29A G48A | ≤ 0.5
3 | G9A G12C | 0.943
4 | G9A G12A | 0.927
5 | G9A A69C | 1.05
6 | G9A G56C | 0.563
7 | G9A C30U C33A A36U A43U | ≤ 0.5
8 | G9A G56C C61U | 0.603
9 | G9A G17C | 0.668
10 | G9A C11G U13C C27A C29U C62A | ≤ 0.5
11 | G9A C22G A65C | 0.679
12 | G9A C24U U53A C66U | 0.529
13 | G9A G48C G68C | 0.603
14 | G9A G58C U59C | 0.632
15 | G9A G17C G56C | 0.589
16 | G9A C11A A57G | ≤ 0.5
17 | G9A G38A | 0.976
18 | G9A C34U A36G C49G C62A A65C | ≤ 0.5
19 | G9A G12A C22G A43G C46G C66U | ≤ 0.5
20 | G9A G10A | 0.577
21 | G9A C11A G44A C46A | ≤ 0.5
22 | G9A C11G U13G G23C C34U U59C C66U | 0.574
23 | G9A C24U U32A | 0.564
24 | G9A C24A U59A G67A | ≤ 0.5

Row | Variant | yeast fitness
25 | G9A G58A G67A | 0.959
26 | G9A C55G A65C | ≤ 0.5
27 | G9A C11G C33U A36G C55G | ≤ 0.5
28 | G9A C33U A36U | 0.536
29 | G9A C11U C46G C62U C66U | ≤ 0.5
30 | G9A A70C | 1.06
31 | G9A A70U | 0.875
32 | G9A C30U C34G A40C C49G G68C | ≤ 0.5
33 | G9A C29A C34A | 0.576
34 | G9A C49U | 0.845
35 | G9A U16C U32G G48C G58C | ≤ 0.5
36 | G9A C11A A14C U16A C31A C61U | ≤ 0.5
37 | G9A C60G A70U | 0.584
38 | G9A C30U C49U U64A | ≤ 0.5
39 | G9A G44C G58A | 0.766
40 | G9A C24G U28C A57C | ≤ 0.5
41 | G9A C33G A42C C49U C55G | 0.729
42 | G9A G12U A14U U32G U53A | ≤ 0.5
43 | G9A G10A C11U | 0.668
44 | G9A C31U A57C U64A G68A | ≤ 0.5
45 | G9A U16C A20G A42G G68U | ≤ 0.5
46 | G9A G12C A14C G50C | 0.594
47 | G9A C30U G68C | ≤ 0.5
48 | G9A C33G C49A A69U | ≤ 0.5

Row | Variant | yeast fitness
49 | G9A G50A | 1
50 | G9A G39C C62G U64C | 0.568
51 | G9A G23A A36G | 0.652
52 | G9A C46U C66U | 1.04
53 | G9A G18A C27U A42U | 0.652
54 | G9A G12C U13A G25A C30G | ≤ 0.5
55 | G9A C22G U35C C49G G68C | ≤ 0.5
56 | G9A C61G | 0.705
57 | G9A C29G C66U | ≤ 0.5
58 | G9A G52C | 0.641
59 | G9A U16G | 0.799
60 | G9A G10A G25A C31G G52A C61U | ≤ 0.5
61 | G9A C11G A57U | ≤ 0.5
62 | G9A G10A C34U C66U | ≤ 0.5
63 | G9A G48C G52A | ≤ 0.5
64 | G9A C31A G56A G67A | ≤ 0.5
65 | G9A C11A A69C | 0.567
66 | G9A G23U A42C | ≤ 0.5
67 | G9A G25A C49U | 0.773
68 | G9A A69C A70C | 1.04
69 | G9A G12C G17A C22G C30U C34G | ≤ 0.5
70 | G9A G44A C55A A57U | ≤ 0.5
71 | G9A C29A C31A A40C G44A U59A | ≤ 0.5
72 | G9A C24G C34G A43C | ≤ 0.5

Row | Variant | yeast fitness
73 | G9A C49U A65U | 0.651
74 | G9A G44A | 0.983
75 | G9A U13C C29G | ≤ 0.5
76 | G9A C60U U64G | 0.696
77 | G9A C11U A69C | 0.787
78 | G9A C22U A37G | ≤ 0.5
79 | G9A C11U A14G C29A | ≤ 0.5
80 | G9A G38C G41C U54A | ≤ 0.5
81 | G9A C22U A43G U64A | ≤ 0.5
82 | G9A C11G C24G U32A | ≤ 0.5
83 | G9A G52A G56U | ≤ 0.5
84 | G9A C33A C46A G56C | ≤ 0.5
85 | G9A C29G A57G | ≤ 0.5
86 | G9A C34U C46A C62U C66U | ≤ 0.5
87 | G9A G25C U26A C30U | ≤ 0.5
88 | G9A C24U U32G A65C C66G | ≤ 0.5
89 | G9A G18C | 0.643
90 | G9A G63A | 1.06
91 | G9A C34U C49A G52A | ≤ 0.5
92 | G9A C22U C30A C49A C55A C61A C62U C66U | ≤ 0.5
93 | G9A C29A G50A | 0.62
94 | G9A G25C C62U | 0.712
95 | G9A G17C C49G | ≤ 0.5
96 | G9A C31A C33A | ≤ 0.5

Row | Variant | yeast fitness
97 | G9A G17C A20U U54A C61U | ≤ 0.5
98 | G9A C31A G50C | 0.604
99 | G9A G68C | 0.857
100 | G9A C11A G38C G58A C60G | ≤ 0.5
101 | G9A G25C C60G | ≤ 0.5
102 | G9A G23A C27A G67C | ≤ 0.5
103 | G9A C22G C31U | 0.683
104 | G9A G58U A70G | 0.984
105 | G9A G23C G39C | ≤ 0.5
106 | G9A G18C G39C A69U | ≤ 0.5
107 | G9A C22G C31U C61A A65C C66A | ≤ 0.5
108 | G9A G12C A14C G23A G50C | 0.56
109 | G9A U16C A57G | 0.598
110 | G9A C22A U26A G52C G67A | ≤ 0.5
111 | G9A G10A C31G G44A | ≤ 0.5
112 | G9A G12U A14U | ≤ 0.5
113 | G9A U13C C29G A69U | 0.53
114 | G9A C27U C46G | 0.708
115 | G9A G17U U35A G52A U59C C66A G67A | ≤ 0.5
116 | G9A G10C C11U U16G G41A G48A A65U | ≤ 0.5
117 | G9A C46G C49U A69C | 0.709
118 | G9A G48C A70C | 1.08
119 | G9A G51A | 0.919
120 | G9A C29U U32A A43U C61G A65C C66G | ≤ 0.5

Row | Variant | yeast fitness
121 | G9A C24U A40U A57U | 0.514
122 | G9A C46A C61A | 0.53
123 | G9A C27G C34A C46G | ≤ 0.5
124 | G9A C31A A65U | ≤ 0.5
125 | G9A C31A A65C | 0.871
126 | G9A G48C U53G | ≤ 0.5
127 | G9A C24G C30U A57G | ≤ 0.5
128 | G9A C11A C30A A42C G67C | ≤ 0.5
129 | G9A C11U A42U U47C G51A A70C | ≤ 0.5
130 | G9A C30U G52A | ≤ 0.5
131 | G9A C22U G48A C60G A65C | ≤ 0.5
132 | G9A U19C C33U A40U U59A | ≤ 0.5
133 | G9A G25A | 0.978
134 | G9A G23C U64A | ≤ 0.5
135 | G9A C49U A69C | 0.85
136 | G9A G12C G17A C22G C30U C34G U59G A70U | ≤ 0.5
137 | G9A C27G C34A C46G C55A G63A | ≤ 0.5
138 | G9A C27A C49U C60U C62A A65G | ≤ 0.5
139 | G9A G12U A14U C27G G39A G67A | ≤ 0.5
140 | G9A G38A A65U | 0.565
141 | G9A G17C C29G C49G | ≤ 0.5
142 | G9A U16C U32G G48C | ≤ 0.5
143 | G9A C46G C61A | ≤ 0.5
144 | G9A C27U A43G | 0.588

Row | Variant | yeast fitness
145 | G9A C27G C33G C55G A57C | ≤ 0.5
146 | G9A C11A C34G A36G A65C | ≤ 0.5
147 | G9A G50C C62G C66U | 0.687
148 | G9A G17C G52A C55A | ≤ 0.5
149 | G9A C22G G67A | 0.648
150 | G9A U16C A69C | 0.763
151 | G9A U19A A43G A69C | 0.541
152 | G9A C29U C55U | 0.535
153 | G9A C30U C33A A36U C49U | ≤ 0.5
154 | G9A C31U C60U C62U | ≤ 0.5
155 | G9A C66U | 0.898
156 | G9A U16C U19G C27A C33U U53C A65U C66U | ≤ 0.5
157 | G9A G23A | 0.825
158 | G9A C22A U53A A57G C60A | ≤ 0.5
159 | G9A U13A U47A C60A | ≤ 0.5
160 | G9A G10C G25C C33U | ≤ 0.5
161 | G9A C11G U13G G23C C34U C49U U59C C66U | ≤ 0.5
162 | G9A G25A A40C C46U | 0.727
163 | G9A G39A G63C | 0.556
164 | G9A U13C U19C | 0.907
165 | G9A U16C C30G C34G A40G C61A C62U G63C | 0.666
166 | G9A C30A A42C G68A | ≤ 0.5
167 | G9A U13A A15G C27U | ≤ 0.5
